UBC13 inh – human UBC13 polyubiquitination inhibition | 330,000 compounds, 0.47% hits | AID 485273 | UBC13 polyubiquitin chain formation, TR-FRET | inhibition, % at 20 µM | P61088; in the data active = inhibition above about 45%, passing the limit was not always enough
Target sequence (P61088 whole entry, looked up): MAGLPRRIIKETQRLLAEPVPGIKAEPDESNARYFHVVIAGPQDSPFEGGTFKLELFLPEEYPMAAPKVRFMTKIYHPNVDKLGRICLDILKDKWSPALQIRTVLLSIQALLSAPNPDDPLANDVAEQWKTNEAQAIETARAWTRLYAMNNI
PP5 primary – inhibitors of human protein phosphatase 5 (PP5); P53041; purified PP5c, OMFP substrate fluorescence; inhibition, % at 6.7 µM; 320,000 compounds, 0.18% hits;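 active = inhibition above the campaign's mean inhibition across all tested compounds plus 3 SD, cut at about 9.5% in these data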;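 also: 0% = DMSO only and 100% = 100 µM cantharidin control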
Target sequence (P53041 whole entry, looked up): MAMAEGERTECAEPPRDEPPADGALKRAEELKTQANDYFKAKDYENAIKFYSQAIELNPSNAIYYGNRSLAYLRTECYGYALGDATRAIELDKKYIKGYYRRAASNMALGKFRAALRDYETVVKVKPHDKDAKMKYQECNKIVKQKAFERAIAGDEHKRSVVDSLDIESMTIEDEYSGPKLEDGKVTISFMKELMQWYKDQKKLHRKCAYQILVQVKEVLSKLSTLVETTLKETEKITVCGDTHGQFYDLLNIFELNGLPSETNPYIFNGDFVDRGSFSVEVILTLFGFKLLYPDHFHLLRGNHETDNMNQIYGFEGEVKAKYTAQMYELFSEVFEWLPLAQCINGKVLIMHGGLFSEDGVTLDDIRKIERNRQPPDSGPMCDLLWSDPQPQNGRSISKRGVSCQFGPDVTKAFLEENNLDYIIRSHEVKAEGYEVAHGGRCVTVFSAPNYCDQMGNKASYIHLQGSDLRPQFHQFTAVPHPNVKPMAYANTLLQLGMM
PREPL inh – human PREPL enzyme inhibition; inhibition, % at 5.96 µM; 320,000 compounds, 0.68% hits; Q4J6C6; recombinant PREPL, fluorescence polarization activity-based probe; AID 2751; in the data active = inhibition above about 43%;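 also: 0% = enzyme with DMSO and 100% = wells lacking enzyme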
Fh CTSL1 inh – blocks F. hepatica cathepsin L1 in PFM18AAP counter-screen; AID 1906; 300,000 compounds, 0.49% hits; recombinant F. hepatica cathepsin L1, Z-Leu-Arg-MCA fluorescence; inhibition, % at 5.96 µM;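 active = inhibition above the mean of all tested compounds plus 3 SD, set per screening campaign, cut at about 17% in these data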;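 also: 0% = plate median of test compound wells and 100% = 1 µM Z-Phe-Ala-diazomethylketone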
UCH37 DUB inh – inhibitors of human deubiquitinating enzyme UCH37. Q9Y5K5. purified proteasome/UCH37, Ub-AMC cleavage fluorescence. inhibition, % (test concentration not listed). 330,000 compounds, 0.33% hits;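 active = mean inhibition over replicate wells above about 20%, limit read from the data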;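 also: 0% = compound-free wells with enzyme and 100% = wells lacking proteasome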
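Material: human UCH37 enzyme supplied as purified proteasome complex / Amount: 0.15 nM proteasome as dispensed / Buffer or medium: pH 7.4 Tris-HCl (50 mM) with ovalbumin, ATP-MgCl2, DTT / Times: preincubation 30 min, reaction 25 min, room temperature / Technique: AMC fluorescence from Ub-AMC cleavage, excitation 355 nm, emission 460 nm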
PP1 counter – PP1-alpha (human) inhibition in PP5 counter-screen; P62136; inhibition, % at 6.7 µM; 320,000 compounds, 0.9% hits; purified PP1alpha, OMFP fluorescence;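 active = inhibition above the mean inhibition of all tested compounds plus 3 SD, computed separately for each screening campaign, cut at about 15% in these data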
Casp3 UBC13 ctr – caspase-3 inhibition (UBC13 counter-screen); Recombinant caspase-3, Caspase-Glo 3/7 luminescence, 60 min; inhibition, % at 20 µM; AID 488856; shares compounds with UBC13 inh; 1,400 compounds, 4% hits;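 active = mean inhibition across replicates above about 26%, limit read from the data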;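 also: plate controls were DMSO with caspase-3 for no effect and DMSO wells lacking enzyme for full effect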
UBC13 conf – confirmation of human UBC13 polyubiquitin inhibitors | shares compounds with UBC13 inh | UBC13 polyubiquitination, TR-FRET, biochemical | inhibition, % at 10 µM | 1,400 compounds, 68% hits; in the data active = inhibition above about 45%
An asterisk follows results filed as active; i = inactive; ? = inconclusive; / = no result given. A selection: hits, their analogues and other compounds. The true share with any hit is near 2.3%.

SMILES	UBC13 inh	PP5 primary	PREPL inh	Fh CTSL1 inh	UCH37 DUB inh	PP1 counter	Casp3 UBC13 ctr	UBC13 conf
Cc1c(C)n(Cc2ccccc2)c2ncnc(N)c12	59*	3	-34	-4	2	0	1	61*
Cc1ccc(C(C(=O)NC(C)(C)C)N(Cc2ccccc2)C(=O)c2snc(C(N)=O)c2N)o1 (stereo not drawn)	71*	2	-8	4	-7	-1	5	66*
CC(=NNC(=S)NCc1ccccc1)c1ccc2ccccc2c1	/	/	/	/	0	/	/	/
CCOc1cc(C=NNC(=O)c2ccncc2)ccc1OC(=O)c1ccco1	/	/	/	/	7	/	/	/
NC(=O)NN=Cc1cc(F)cc(F)c1	/	/	/	/	5	/	/	/
Cc1cc2nc(Cl)c(Cl)nc2cc1C	47*	0	-7	-1	2	2	7	7
COC(=O)c1ccc(CNC(=O)COC(=O)c2cc(Cl)ccc2O)cc1	52*	/	-7	/	-8	/	-5	44
Cc1ccc(CNC(=O)CSc2nc3ccsc3c(=O)n2Cc2ccc(C(=O)O)cc2)cc1	56*	-1	10	4	3	-3	6	64*
C#CCOCCOCCOCCNc1nc(N2CCOCC2)nc(N2CCN(C(=O)[C@H]([C@@H](C)CC)n3cc([C@@H](N)Cc4ccc(O)cc4)nn3)CC2)n1	15	2	5	-3	2	-2	/	/
O=C(Nc1cccc(C2=NCCN2)c1)Nc1cccc(C2=NCCN2)c1	97*	-2	5	4	1	1	-4	104*
CC(=NNC(=O)CNc1cccc(Cl)c1C)C1CC1	/	/	/	/	1	/	/	/
COC(=O)c1ccc(C=NNC(=O)CC(=O)NC(C)C)cc1	/	/	/	/	5	/	/	/
COc1ccc(NS(=O)(=O)c2cccc(C(=O)NN=Cc3ccccc3OC)c2)cc1	/	/	/	/	1	/	/	/
CCCCCCCNC(=O)C1(CC2CC(c3cccc(Br)c3)=NO2)CCN(C(=O)CCCCCBr)CC1 (stereo not drawn)	45*	7	2	-1	-1	2	-1	13
C#CCOCCOCCOCCNc1nc(N2CCN(C(=O)[C@H]([C@@H](C)CC)n3cc([C@@H](N)Cc4ccc(O)cc4)nn3)CC2)nc(N2CCN(C(=O)[C@H](Cc3ccc(O)cc3)n3cc([C@@H](N)C(C)CC)nn3)CC2)n1 (stereo partly drawn)	64*	0	23	8	-8	5	1	57*
O=C(COC(=O)c1ccc(CO)cc1)Nc1ccc2ccccc2c1	-8	1	-3	/	5	7	/	/
C#CCOCCOCCOCCNc1nc(N2CCN(C(=O)CCCCCCCCCCNC(=O)Cn3cc(C[C@@H](C)O)nn3)CC2)nc(N2CCN(C(=O)CCCCCCCCCCNC(=O)[C@@H](CCC(=O)O)n3cc(CCCCCN)nn3)CC2)n1	66*	0	22	3	2	1	-5	51*
COCCNc1nc2c(-c3cccc(C(F)(F)F)c3)nnn2c2ccccc12	47*	2	-7	-1	-386	0	4	?
O=S(=O)(c1cnccc1N1CCN(N=Cc2ccccc2)CC1)N1CCCCC1	/	/	/	/	3	/	/	/
CCN1C(=O)c2cccc3c(NC(=O)c4ccc(S(=O)(=O)N(C)C)cc4)ccc1c23	62*	3	-6	-1	8	-2	0	76*
O=C(NN=Cc1ccccc1[N+](=O)[O-])c1cccs1	/	/	/	/	2	/	/	/
COC(=O)C1=C(C)N(Cc2ccccc2)C(=NCC(C)C)N[C@H]1c1cccc(F)c1	51*	/	40	/	4	/	-4	40
C#CCOCCOCCOCCNc1nc(N2CCN(C(=O)CCCCCCCCCCNC(=O)[C@@H](CCC(=O)O)n3cc(CCCCCN)nn3)CC2)nc(N2CCN(C(=O)CCCCCCCCCCNC(=O)[C@H]([C@@H](C)CC)n3cc(CCCCCN)nn3)CC2)n1	114*	1	30	4	/	13	-2	104*
Oc1ccccc1C=NNc1cc(N2CCCC2)nc(N2CCCC2)n1	/	/	/	/	17	/	/	/
CCOC(=O)N1C2C=CC(C2)N1C(=O)OCC	/	/	/	/	1	/	/	/
SMILES	UBC13 inh	PP5 primary	PREPL inh	Fh CTSL1 inh	UCH37 DUB inh	PP1 counter	Casp3 UBC13 ctr	UBC13 conf
COc1ccc(CCN(C)C(=O)c2ccc(COc3ccccc3)o2)cc1OC	46*	-1	14	-2	5	-1	-3	82*
O=C(NN=Cc1ccco1)c1ccccc1OCc1ccccc1Cl	/	/	/	/	5	/	/	/
COc1ccc(C[C@@H]2CN3C(=NC[C@@H]3Cc3ccc(O)cc3)N2C[C@H](C)NC(=O)CCC2CCCCC2)cc1	56*	1	7	3	0	3	0	38
CCN(Cc1ccccc1)C(=O)c1nn(-c2ccc(OC)cc2)c(=O)c2c1c1ccccc1n2C	45*	3	1	0	-9	1	-2	?
O=S(=O)(NN=Cc1ccc(F)cc1)c1ccccc1	/	/	/	/	1	/	/	/
CC(=NNC(=O)c1cccc(S(=O)(=O)N2CCOCC2)c1)c1ccc(O)cc1	/	/	/	/	2	/	/	/
Cn1c(=O)n(C)c2cc(C=NNC(=O)c3cccc(Br)c3)ccc21	/	/	/	/	-37	/	/	/
CCOC(=O)c1c(NC(=O)CSc2ncccn2)sc2c1CCN(Cc1ccccc1)C2	/	/	/	/	-1	/	/	/
O=C(Oc1ccc2ccc(=O)oc2c1)c1ccco1	14	2	9	1	i	-3	/	/
